Reference: ChEMBL document CHEMBL4834436, “Discovery of the S1P2 Antagonist GLPG2938 (1-[2-Ethoxy-6-(trifluoromethyl)-4-pyridyl]-3-[[5-methyl-6-[1-methyl-3-(trifluoromethyl)pyrazol-4-yl]pyridazin-3-yl]methyl]urea), a Preclinical Candidate for the Treatment of Idiopathic Pulmonary Fibrosis” (J Med Chem, 2021)
In brackets after ≈: the same amount, converted by molar mass. Activity calls are given as the source filed them. The rule behind the calls is not given here.

Tests used:
[1] = biological target: T1, Sphingosine 1-phosphate receptor 2 (Homo sapiens, UniProt O95136); assay: Antagonist activity at human S1P2 receptor expressed in CHO cells assessed as EC80 S1P-induced calcium flux measured for 3 mins by fluorescence assay; assay type: functional, cell-based
T1 sequence (O95136 whole entry): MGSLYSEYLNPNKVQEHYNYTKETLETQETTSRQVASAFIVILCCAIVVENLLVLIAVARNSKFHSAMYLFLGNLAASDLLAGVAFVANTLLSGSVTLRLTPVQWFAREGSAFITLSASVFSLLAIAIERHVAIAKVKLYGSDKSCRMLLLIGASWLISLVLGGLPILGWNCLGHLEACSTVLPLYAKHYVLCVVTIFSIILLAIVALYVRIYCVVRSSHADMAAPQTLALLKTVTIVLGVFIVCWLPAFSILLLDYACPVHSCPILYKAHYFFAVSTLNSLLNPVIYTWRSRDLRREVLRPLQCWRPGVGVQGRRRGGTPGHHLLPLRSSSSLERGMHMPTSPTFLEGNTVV
Summary of the method: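 Same dye-loaded, starved human S1P2-CHO cells; after agonist readout, 15 min at 37 °C, then stimulated with S1P at EC80, fluorescence read 3 min. Max/baseline ratio normalized to vehicle and S1P EC80. 10-point 1/3 dilutions from 20 μM final; IC50 derived; geometric mean of ≥2 runs.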

[2] = biological target: T1, Sphingosine 1-phosphate receptor 2; assay: Antagonist activity at recombinant human S1P2 receptor expressed in CHO cells assessed as EC80 S1P-induced activation incubated for 4 hrs in presence of [35S]GTPgammaS by Topcount reader; assay type: functional, cell-based
Summary of the method: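 Membranes from stable lines overexpressing recombinant human S1P2, preincubated with PVT-WGA SPA beads, mixed with compound serial dilutions, [35S]GTPγS and S1P at EC80. Incubated 4 h at room temperature, centrifuged, scintillation counted. Antagonist mode; IC50 as geometric mean of ≥2 runs.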

[3] = biological target: T1, Sphingosine 1-phosphate receptor 2; assay: Antagonist activity at recombinant human S1P2 receptor in HFL1 cells assessed as inhibition of EC80 S1P-induced IL8 release incubated for 16 to 24 hrs in absence of HSA by ELISA; assay type: functional, cell-based
Summary of the method: (§1)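 HFL-1 lung fibroblasts seeded in 96- or 384-well plates, then medium replaced by starvation medium with 1% heat-inactivated FBS, ±1.95% HSA (2% HSA condition), 16–24 h. 10-point 1/3 dilutions, 30 μM top final, 1 h, then S1P at EC80 (without HSA: 1 μM 96-well or 0.5 μM 384-well; with HSA: 5 or 2 μM).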

[4] = Intrinsic clearance unbound in mouse liver microsomes at 1 uM […] by LC-MS/MS analysis; assay type: ADME, Microsome
[5] = biological target: T1, Sphingosine 1-phosphate receptor 2; assay: Antagonist activity at recombinant human S1P2 receptor in HFL1 cells assessed as inhibition of EC80 S1P-induced IL8 release incubated for 16 to 24 hrs in presence of 2% HSA by ELISA; assay type: functional, cell-based; summary of the method: as §1
[6] = Intrinsic clearance unbound in human liver microsomes at 1 uM […] by LC-MS/MS analysis; assay type: ADME, Microsome
[7] = Half life in CD1 mouse at 1 mg/kg, iv measured up to 24 hrs by LC-MS/MS analysis; assay type: ADME, organism-based; conditions: in vivo
Summary of the method: (§2)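 Male CD1 mice, composite design, n = 6 per route; iv 1 mg/kg in PEG200/water 60/40, oral gavage 5 mg/kg in Tween 80/MC 0.5% or PEG400/MC 0.5% after ≥12 h fast. Li-heparin blood sampled to 24 h, plasma by LC-MS/MS; noncompartmental analysis. Plasma protein binding: 5 μM compound, 4 h incubation.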

[8] = Half life in Sprague-Dawley rat at 1 mg/kg, iv measured up to 24 hrs by LC-MS/MS analysis; assay type: ADME, organism-based; conditions: in vivo
Summary of the method: (§3)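 Male Sprague-Dawley rats (6–8 weeks), n = 3 per route; iv bolus 1 mg/kg in PEG200/water 60/40; gavage 5 or 10 mg/kg in PEG400/MC 0.5% after ≥12 h fast. Li-heparin plasma sampled to 24 h, LC-MS/MS, noncompartmental analysis. Plasma protein binding: 5 μM compound, 4 h incubation.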

[9] = Half life in beagle dog at 1 mg/kg, iv measured up to 24 hrs by LC-MS/MS analysis; assay type: ADME, organism-based, Canis lupus familiaris; conditions: in vivo
Summary of the method: (§4)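 Non-naive male Beagle dogs (n = 3) given 1 mg/kg iv as 10 min infusion; after 3-day washout, oral gavage 5 or 1 mg/kg in PEG400/MC 0.5% or MC 0.5% after ≥12 h fast. Jugular or cephalic blood into lithium heparin to 24 h; plasma analysed. Plasma protein binding: 5 μM compound, 4 h incubation.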

[10] = Clearance in CD1 mouse at 1 mg/kg, iv measured up to 24 hrs by LC-MS/MS analysis; assay type: ADME, organism-based; conditions: in vivo; summary of the method: as §2
[11] = Clearance in Sprague-Dawley rat at 1 mg/kg, iv measured up to 24 hrs by LC-MS/MS analysis; assay type: ADME, organism-based; conditions: in vivo; summary of the method: as §3
[12] = Clearance in beagle dog at 1 mg/kg, iv measured up to 24 hrs by LC-MS/MS analysis; assay type: ADME, organism-based, Canis lupus familiaris; conditions: in vivo; summary of the method: as §4
[13] = Volume of distribution at steady state in CD1 mouse at 1 mg/kg, iv measured up to 24 hrs by LC-MS/MS analysis; assay type: ADME, organism-based; conditions: in vivo, read-out: Vdss; summary of the method: as §2
[14] = Volume of distribution at steady state in Sprague-Dawley rat at 1 mg/kg, iv measured up to 24 hrs by LC-MS/MS analysis; assay type: ADME, organism-based; conditions: in vivo, read-out: Vdss; summary of the method: as §3
[15] = Volume of distribution at steady state in beagle dog at 1 mg/kg, iv measured up to 24 hrs by LC-MS/MS analysis; assay type: ADME, organism-based, Canis lupus familiaris; conditions: in vivo, read-out: Vdss; summary of the method: as §4
[16] = Oral bioavailability in CD1 mouse at 5 mg/kg measured up to 24 hrs by LC-MS/MS analysis; assay type: ADME, organism-based; conditions: in vivo; summary of the method: as §2
[17] = Oral bioavailability in Sprague-Dawley rat at 10 mg/kg measured up to 24 hrs by LC-MS/MS analysis; assay type: ADME, organism-based; conditions: in vivo; summary of the method: as §3
[18] = Oral bioavailability in beagle dog at 1 mg/kg measured up to 24 hrs by LC-MS/MS analysis; assay type: ADME, organism-based, Canis lupus familiaris; conditions: in vivo; summary of the method: as §4
[19] = Plasma protein binding CD1 mouse plasma at 5 uM incubated for 4 hrs; assay type: ADME, cell-free; conditions: read-out: PPB (converted); summary of the method: as §2
[20] = Plasma protein binding Sprague-Dawley rat plasma at 5 uM incubated for 4 hrs; assay type: ADME, cell-free; conditions: read-out: PPB (converted); summary of the method: as §3
[21] = Plasma protein binding beagle dog plasma at 5 uM incubated for 4 hrs; assay type: ADME, cell-free, Canis lupus familiaris; conditions: read-out: PPB (converted); summary of the method: as §4
[22] = Thermodynamic solubility in FaSSGF at pH 1.6; assay type: physicochemical; conditions: read-out: Therm_solubility
[23] = Thermodynamic solubility in FaSSIF; assay type: physicochemical; conditions: read-out: Therm_solubility
[24] = system: Mus musculus; assay: Antifibrotic activity against intranasal bleomycin-induced C57BL/6 mouse lung fibrosis model assessed as reduction in Ashcroft score at 3 to 30 mg/kg, po twice daily for 14 days; assay type: functional, organism-based; conditions: dose 3-30 mg/kg, time 14.0 day
Summary of the method: (§5)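 Male C57BL/6 mice (7–8 weeks on arrival, one week acclimation) given bleomycin intranasally; prophylactic oral dosing twice daily for 14 days. Lungs scored histologically by Matsuse-modified Ashcroft score; 14–15 mice per group; Mann–Whitney vs bleomycin/vehicle.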

[25] = biological target: T1, Sphingosine 1-phosphate receptor 2; assay: Antagonist activity at recombinant human S1P2 receptor in HFL1 cells assessed as inhibition of EC80 S1P-induced IL8 release measured as unbound concentration incubated for 16 to 24 hrs in presence of 2% HSA by ELISA; assay type: functional, cell-based; conditions: filed as antagonist, time 16-24 hrs
Summary of the method: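 IL8 IC50 from the 2% HSA condition converted to free IC50 = IC50 × fu,medium, where fu,medium is estimated from human plasma protein binding fraction unbound and the serum percentage used in the assay.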

[26] = Oral bioavailability in Sprague-Dawley rat at 5 mg/kg measured up to 24 hrs by LC-MS/MS analysis; assay type: ADME, organism-based; conditions: in vivo; summary of the method: as §3
[27] = Oral bioavailability in beagle dog at 5 mg/kg measured up to 24 hrs by LC-MS/MS analysis; assay type: ADME, organism-based, Canis lupus familiaris; conditions: in vivo; summary of the method: as §4
[28] = biological target: CYP2C19 (Homo sapiens, UniProt P33261); assay: Inhibition of recombinant CYP2C19 (unknown origin) at 10 uM; assay type: ADME
CYP2C19, sequence (P33261 whole entry): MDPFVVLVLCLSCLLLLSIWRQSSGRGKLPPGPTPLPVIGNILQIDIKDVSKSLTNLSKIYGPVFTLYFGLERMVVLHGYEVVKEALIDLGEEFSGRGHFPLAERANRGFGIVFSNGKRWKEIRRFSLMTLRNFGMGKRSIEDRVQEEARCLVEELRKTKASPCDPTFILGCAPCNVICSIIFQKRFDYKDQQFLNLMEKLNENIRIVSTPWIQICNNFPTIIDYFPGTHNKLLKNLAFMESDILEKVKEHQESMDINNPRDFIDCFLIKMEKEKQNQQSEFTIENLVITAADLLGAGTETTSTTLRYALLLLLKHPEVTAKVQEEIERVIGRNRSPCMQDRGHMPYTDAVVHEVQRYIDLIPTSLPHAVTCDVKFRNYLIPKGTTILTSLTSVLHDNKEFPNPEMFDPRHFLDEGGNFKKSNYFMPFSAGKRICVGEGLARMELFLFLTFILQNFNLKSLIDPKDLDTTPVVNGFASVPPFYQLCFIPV

[29] = biological target: CYP2C9 (Homo sapiens, UniProt P11712); assay: Inhibition of recombinant CYP2C9 (unknown origin) at 10 uM; assay type: ADME
CYP2C9, sequence (P11712 whole entry): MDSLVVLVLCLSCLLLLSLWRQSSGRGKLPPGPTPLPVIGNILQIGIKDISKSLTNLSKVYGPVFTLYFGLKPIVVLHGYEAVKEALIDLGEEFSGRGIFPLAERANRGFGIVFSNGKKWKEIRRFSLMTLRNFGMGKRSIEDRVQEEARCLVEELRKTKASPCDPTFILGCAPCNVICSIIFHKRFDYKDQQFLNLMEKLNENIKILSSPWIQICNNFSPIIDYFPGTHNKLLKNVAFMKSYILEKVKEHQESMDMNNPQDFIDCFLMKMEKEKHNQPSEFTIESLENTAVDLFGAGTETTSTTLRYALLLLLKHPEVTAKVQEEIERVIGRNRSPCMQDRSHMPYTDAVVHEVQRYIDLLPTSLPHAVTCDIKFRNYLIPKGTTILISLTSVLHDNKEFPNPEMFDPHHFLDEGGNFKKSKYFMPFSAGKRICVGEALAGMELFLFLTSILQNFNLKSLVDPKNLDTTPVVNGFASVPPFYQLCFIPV

[30] = biological target: CYP3A4 (Homo sapiens, UniProt P08684); assay: Inhibition of recombinant CYP3A4 (unknown origin) at 10 uM; assay type: ADME
CYP3A4, sequence (P08684 whole entry): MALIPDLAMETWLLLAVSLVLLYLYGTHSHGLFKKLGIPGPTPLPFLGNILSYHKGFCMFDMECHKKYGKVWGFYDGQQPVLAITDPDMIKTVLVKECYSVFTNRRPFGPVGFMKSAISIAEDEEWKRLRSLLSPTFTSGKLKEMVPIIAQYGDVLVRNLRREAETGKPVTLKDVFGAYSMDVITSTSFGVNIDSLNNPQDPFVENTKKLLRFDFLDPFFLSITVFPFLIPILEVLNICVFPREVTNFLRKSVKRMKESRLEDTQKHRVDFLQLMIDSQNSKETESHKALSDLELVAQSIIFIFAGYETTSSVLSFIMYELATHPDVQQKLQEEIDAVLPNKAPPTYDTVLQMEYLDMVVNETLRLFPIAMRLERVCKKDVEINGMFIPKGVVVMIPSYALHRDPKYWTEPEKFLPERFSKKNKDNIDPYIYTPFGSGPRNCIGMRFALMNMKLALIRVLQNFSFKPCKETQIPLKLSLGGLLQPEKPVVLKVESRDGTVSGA

[31] = system: Fibroblast; assay: Prevention of S1P-induced human pulmonary fibroblasts contraction in collagen gel lattice mixture pretreated with TGFbeta for 72 hrs followed by treated at 0.5 to 5 uM compound incubated for 2 hrs then treated with S1P for 1 hr; assay type: functional, cell-based; conditions: dose 0.5-5 µM, time 96.0 hrs, in the assay text read “96 hrs” for “72 hrs”
Summary of the method: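 Normal human lung fibroblasts pretreated 4 days with 1 ng/mL TGF-β, embedded in neutralized collagen I gels (200,000 cells/gel), kept 72 h in serum-free FGM with TGF-β for stress build-up. Compound added for 2 h, then 1 μM S1P; gels released and incubated 1 h at 37 °C; gel area imaged. Mean with 95% CI.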

[32] = system: Mus musculus; assay: Antifibrotic activity against intranasal bleomycin-induced C57BL/6 mouse lung fibrosis model assessed as reduction in Ashcroft score at 1 to 10 mg/kg, po twice daily for 14 days; assay type: functional, organism-based; conditions: dose 1-10 mg/kg, time 14.0 day; summary of the method: as §5
[33] = biological target: Voltage-gated inwardly rectifying potassium channel KCNH2 (Homo sapiens, UniProt Q12809); assay: Inhibition of human ERG
Voltage-gated inwardly rectifying potassium channel KCNH2, sequence (Q12809 whole entry): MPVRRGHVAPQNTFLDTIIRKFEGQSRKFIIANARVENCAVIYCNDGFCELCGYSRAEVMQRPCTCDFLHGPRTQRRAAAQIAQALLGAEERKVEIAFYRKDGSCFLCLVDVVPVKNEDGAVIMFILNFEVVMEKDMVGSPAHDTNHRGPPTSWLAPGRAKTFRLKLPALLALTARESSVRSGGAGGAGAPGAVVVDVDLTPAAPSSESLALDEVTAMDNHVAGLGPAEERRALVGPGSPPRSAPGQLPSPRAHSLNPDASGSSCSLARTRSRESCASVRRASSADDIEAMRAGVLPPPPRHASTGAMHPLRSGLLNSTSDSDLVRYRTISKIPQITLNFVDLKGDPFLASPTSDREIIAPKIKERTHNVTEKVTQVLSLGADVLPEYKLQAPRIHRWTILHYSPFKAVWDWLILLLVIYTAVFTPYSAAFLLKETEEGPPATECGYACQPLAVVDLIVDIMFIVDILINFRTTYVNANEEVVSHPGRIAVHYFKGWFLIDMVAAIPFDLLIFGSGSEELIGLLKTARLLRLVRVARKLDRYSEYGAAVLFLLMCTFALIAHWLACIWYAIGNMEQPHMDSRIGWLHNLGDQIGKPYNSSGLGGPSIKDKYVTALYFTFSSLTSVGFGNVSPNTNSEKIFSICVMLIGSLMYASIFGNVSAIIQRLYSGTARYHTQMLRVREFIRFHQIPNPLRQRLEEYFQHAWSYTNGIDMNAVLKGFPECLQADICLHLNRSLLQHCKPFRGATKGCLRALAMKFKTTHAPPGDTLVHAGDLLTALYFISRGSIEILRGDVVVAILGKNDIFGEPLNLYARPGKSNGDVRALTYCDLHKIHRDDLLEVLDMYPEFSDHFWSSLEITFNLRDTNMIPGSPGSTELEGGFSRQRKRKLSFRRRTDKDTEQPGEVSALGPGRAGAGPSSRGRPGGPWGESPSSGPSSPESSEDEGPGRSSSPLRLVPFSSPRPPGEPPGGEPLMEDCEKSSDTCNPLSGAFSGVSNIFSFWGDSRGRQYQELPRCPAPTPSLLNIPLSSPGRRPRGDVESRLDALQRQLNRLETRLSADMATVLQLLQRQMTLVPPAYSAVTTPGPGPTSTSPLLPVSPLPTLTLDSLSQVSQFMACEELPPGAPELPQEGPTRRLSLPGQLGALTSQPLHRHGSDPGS

Row | IC50 [1] | IC50 [2] | IC50 [3] | CL free [4] | IC50 [5] | CL free [6] | half-life [7] | half-life [8] | half-life [9] | clearance [10] | clearance [11] | clearance [12] | Vd [13] | Vd [14] | Vd [15] | bioavailability [16] | fraction unbound at 4 h, 5 µM [19] | fraction unbound at 4 h, 5 µM [20] | fraction unbound at 4 h, 5 µM [21] | solubility thermodynamic [22] | Compound | also measured
1 | 4500 nM | 16000 nM | 16 nM | 283 mL/min/kg | 49 nM | 36.7 mL/min/kg | 0.45 h | 1 h | 1.6 h | 12.2 mL/min/kg | 6.17 mL/min/kg | 11 mL/min/kg | 0.47 L/kg | 0.54 L/kg | 1.5 L/kg | 29% | 0.014 | 0.004 | 0.022 | 505 µg/mL (≈ 1090 µM) | CCOc1nc(C)cc(NC(=O)NCc2cc(C)c(-c3cn(C)nc3C(F)(F)F)nn2)c1C | bioavailability [17]: 84%; bioavailability [18]: 39%; solubility thermodynamic [23]: 15 µg/mL (≈ 32.4 µM); Activity [24]: Active; fIC50 [25]: 1.3 nM
2 | 7700 nM | 20000 nM | 20 nM | < 383 mL/min/kg | 45 nM | < 43.3 mL/min/kg | 0.55 h | 1.1 h | 3.1 h | 10.3 mL/min/kg | 4.17 mL/min/kg | 7.83 mL/min/kg | 0.49 L/kg | 0.38 L/kg | 2.1 L/kg | 20% | 0.002 | 0.001 | 0.016 | 5 µg/mL (≈ 10.6 µM) | CCOc1cc(NC(=O)NCc2cc(C)c(-c3cn(C)nc3C(F)(F)F)nn2)cc(Cl)n1 | bioavailability [26]: 10%; bioavailability [27]: 30%; solubility thermodynamic [23]: 36 µg/mL (≈ 76.6 µM); inhibition at 10 µM [28]: 61%; inhibition at 10 µM [29]: 58%; inhibition at 10 µM [30]: 23%; fIC50 [25]: 1 nM
3 | 8800 nM | 29000 nM | 29 nM | 140 mL/min/kg | 87 nM | < 38.3 mL/min/kg | 2.3 h | 2.7 h | 7.6 h | 4 mL/min/kg | 1.52 mL/min/kg | 1.67 mL/min/kg | 0.81 L/kg | 0.35 L/kg | 1.1 L/kg | 64% | 0.001 | < 0.001 | 0.003 | 2.7 µg/mL (≈ 5.36 µM) | CCOc1cc(NC(=O)NCc2cc(C)c(-c3cn(C)nc3C(F)(F)F)nn2)cc(C(F)(F)F)n1 | bioavailability [26]: 29%; solubility thermodynamic [23]: 23 µg/mL (≈ 45.7 µM); Activity [31]: Active; Activity [32]: Active; inhibition (INH) [33]: Not Active; fIC50 [25]: 0.6 nM
